Consider 13 compounds from ChEMBL document CHEMBL4819017 (Eur J Med Chem, 2021).

Each structure is given as a SMILES string.

For data set [1], the target named is Phosphatidylinositol 4,5-bisphosphate 3-kinase catalytic subunit alpha isoform (Homo sapiens, UniProt P42336). Description: Inhibition of human full length p110alpha (1 to 1068 residues) expressed in baculovirus-infected Sf21 cells by ADP-Hunter Plus assay.
Data set [2] in a line: Inhibition of PI3K/mTOR in human U2OS cells assessed as inhibition of AKT1 phosphorylation at Ser473 residue by C-ELISA. Type of data set: cell-based. An outline of the steps: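 U2OS osteosarcoma cells grown in 0.1% FBS and serum-stimulated. Endogenous phospho-AKT1 Ser473 quantified by cell-based ELISA with chemiluminescent substrate. Signal plotted against inhibitor concentration and fitted to a sigmoid dose-response curve.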
(In general: An ELISA detects its analyte on a solid surface through an enzyme-linked reagent.)

The nature of data set [3]: Metabolic stability in human liver microsomes assessed as parent compound remaining in presence of NADPH regenerating system at 0.5 uM measured after 15 mins by LC-MS/MS analysis. Format: ADME, Microsome. Particulars: read-out: Stabilty. The method in brief: (§1)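 Human, mouse or rat liver microsomes at 0.5 mg/ml protein with compound at 0.5 µM and NADPH-regenerating system, 37 °C with shaking. Control wells contain 0.1 M potassium phosphate instead of the regenerating system. Reaction stopped with acetonitrile/0.1% formic acid, centrifuged, supernatant analyzed by LC-MS/MS. Result is percent parent compound remaining.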
(Microsomes from liver hold many membrane-bound enzymes, among them those of drug oxidation.)

Data set [4] is described as follows: Metabolic stability in mouse liver microsomes assessed as parent compound remaining in presence of NADPH regenerating system at 0.5 uM measured after 15 mins by LC-MS/MS analysis. Format: ADME, Microsome. Particulars: read-out: Stabilty. The method in brief:
as §1

A short description of data set [5]: Metabolic stability in rat liver microsomes assessed as parent compound remaining in presence of NADPH regenerating system at 0.5 uM measured after 15 mins by LC-MS/MS analysis. Particulars: read-out: Stabilty. Type of data set: ADME, Microsome. An outline of the steps: as §1
Another data set deals with T1, Cytochrome P450 1A2 (Homo sapiens, UniProt P05177).
T1 sequence (P05177 whole entry): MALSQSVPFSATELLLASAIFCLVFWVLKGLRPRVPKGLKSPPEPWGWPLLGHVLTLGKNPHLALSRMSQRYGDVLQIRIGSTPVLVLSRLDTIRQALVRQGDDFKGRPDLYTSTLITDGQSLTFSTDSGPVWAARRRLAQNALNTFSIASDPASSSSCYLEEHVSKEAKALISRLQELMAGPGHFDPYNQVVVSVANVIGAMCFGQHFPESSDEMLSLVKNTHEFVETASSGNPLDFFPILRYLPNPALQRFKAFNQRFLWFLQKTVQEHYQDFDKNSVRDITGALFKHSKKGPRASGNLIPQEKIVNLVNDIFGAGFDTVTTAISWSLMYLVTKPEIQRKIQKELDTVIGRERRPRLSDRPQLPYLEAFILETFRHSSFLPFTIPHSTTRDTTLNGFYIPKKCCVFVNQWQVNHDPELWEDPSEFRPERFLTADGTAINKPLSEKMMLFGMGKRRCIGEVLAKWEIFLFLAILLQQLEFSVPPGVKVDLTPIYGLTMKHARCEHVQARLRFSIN
Description: Inhibition of CYP1A2 (unknown origin) using Luciferin-ME as substrate at 10 uM preincubated with enzyme and substrate for 5 mins followed by addition of NADPH regeneration system and measured after 60 mins by luminescence method. Type of data set: ADME. An outline of the steps:
(§2)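 P450-Glo luminescence assays with these substrates: Luciferin-ME (CYP1A2), Luciferin-PPXE (CYP3A4), Luciferin-H (CYP2C9), LuciferinH-EG (CYP2C19), Luciferin-ME-EG (CYP2D6). Compounds run in 1/3 serial dilutions from 10 µM in 0.5% DMSO with enzyme and substrate. After 5 min preincubation, NADPH regeneration reagent added; 60 min at 37 °C, then detection reagent for 30 min. Background subtracted.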

For the next data set, the target named is Cytochrome P450 3A4 (Homo sapiens, UniProt P08684). Kind of data set: Inhibition of CYP3A4 (unknown origin) using Luciferin-PPXE as substrate at 10 uM preincubated with enzyme and substrate for 5 mins followed by addition of NADPH regeneration system and measured after 60 mins by luminescence method. Format: ADME. An outline of the steps:
as §2

The next data set deals with Cytochrome P450 2C9 (Homo sapiens, UniProt P11712). Description: Inhibition of CYP2C9 (unknown origin) using Luciferin-H as substrate at 10 uM preincubated with enzyme and substrate for 5 mins followed by addition of NADPH regeneration system and measured after 60 mins by luminescence method. Format: ADME. An outline of the steps:
as §2

The target in another data set is Cytochrome P450 2C19 (Homo sapiens, UniProt P33261). Kind of data set: Inhibition of CYP2C19 (unknown origin) using LuciferinH-EG as substrate at 10 uM preincubated with enzyme and substrate for 5 mins followed by addition of NADPH regeneration system and measured after 60 mins by luminescence method. Type of data set: ADME. An outline of the steps: as §2
Sequence of Cytochrome P450 2C19 (P33261 whole entry): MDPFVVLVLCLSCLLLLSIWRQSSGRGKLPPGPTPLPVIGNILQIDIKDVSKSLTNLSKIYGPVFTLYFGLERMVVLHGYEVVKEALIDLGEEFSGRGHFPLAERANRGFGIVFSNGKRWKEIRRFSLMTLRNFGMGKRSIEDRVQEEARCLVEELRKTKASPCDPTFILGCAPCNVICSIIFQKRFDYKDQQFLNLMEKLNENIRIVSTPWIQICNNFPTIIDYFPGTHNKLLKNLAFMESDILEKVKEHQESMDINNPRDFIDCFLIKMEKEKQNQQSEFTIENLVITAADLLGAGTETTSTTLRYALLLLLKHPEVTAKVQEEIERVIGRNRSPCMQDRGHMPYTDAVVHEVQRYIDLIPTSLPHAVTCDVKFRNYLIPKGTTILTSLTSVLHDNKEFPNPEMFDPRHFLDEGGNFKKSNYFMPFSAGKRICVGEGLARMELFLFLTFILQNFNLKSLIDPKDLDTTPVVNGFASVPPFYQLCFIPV
A further data set concerns the target Cytochrome P450 2D6 (Homo sapiens, UniProt P10635). Kind of data set: Inhibition of CYP2D6 (unknown origin) using Luciferin-ME-EG as substrate at 10 uM preincubated with enzyme and substrate for 5 mins followed by addition of NADPH regeneration system and measured after 60 mins by luminescence method. Type of data set: ADME. An outline of the steps:
as §2

For data set [6], the target named is Voltage-gated inwardly rectifying potassium channel KCNH2 (Homo sapiens, UniProt Q12809). Description: Inhibition of human ERG by fluorescence polarization assay. The method in brief:
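Predictor h-ERG membrane preparations (sonicated) incubated with test compound dilutions and fluorescent tracer (working 4X tracer at 4 nM) at room temperature for ≥1 h. Read-out by fluorescence polarization, ex 530/25, em 590/35.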
(In fluorescence polarisation assays a small probe gives low polarisation when free and higher when bound to something large.)

The target in data set [7] is Serine/threonine-protein kinase mTOR (Homo sapiens, UniProt P42345). Kind of data set: Inhibition of recombinant human GST tagged mTOR (1360 to 2549 residues) expressed in baculovirus expression system measured by LanthaScreen assay. The method in brief:
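mTOR inhibition measured by LanthaScreen assay; IC50 values average two independent experiments.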

For another data set, the species on record is Homo sapiens. Kind of data set: Selectivity ratio of IC50 for recombinant human GST tagged mTOR (1360 to 2549 residues) expressed in baculovirus expression system to IC50 for human full length p110alpha (1 to 1068 residues) expressed in baculovirus-infected Sf21 cells. The method in brief: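 mTOR activity measured by LanthaScreen assay. PI3K-α activity measured by ADP Hunter Plus (ADP accumulation, fluorescence ex 544/em 580 nm), normalized to no-compound control and fitted to a sigmoid dose-response curve. IC50s are the average of two independent experiments. Ratio is mTOR IC50 over PI3K-α IC50.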

For orientation: IC50 means the point on the concentration scale where inhibition reaches its midpoint. Broadly, the EC50 is the concentration needed to bring the measured effect to its halfway point.

Sequence of Voltage-gated inwardly rectifying potassium channel KCNH2 (Q12809 whole entry): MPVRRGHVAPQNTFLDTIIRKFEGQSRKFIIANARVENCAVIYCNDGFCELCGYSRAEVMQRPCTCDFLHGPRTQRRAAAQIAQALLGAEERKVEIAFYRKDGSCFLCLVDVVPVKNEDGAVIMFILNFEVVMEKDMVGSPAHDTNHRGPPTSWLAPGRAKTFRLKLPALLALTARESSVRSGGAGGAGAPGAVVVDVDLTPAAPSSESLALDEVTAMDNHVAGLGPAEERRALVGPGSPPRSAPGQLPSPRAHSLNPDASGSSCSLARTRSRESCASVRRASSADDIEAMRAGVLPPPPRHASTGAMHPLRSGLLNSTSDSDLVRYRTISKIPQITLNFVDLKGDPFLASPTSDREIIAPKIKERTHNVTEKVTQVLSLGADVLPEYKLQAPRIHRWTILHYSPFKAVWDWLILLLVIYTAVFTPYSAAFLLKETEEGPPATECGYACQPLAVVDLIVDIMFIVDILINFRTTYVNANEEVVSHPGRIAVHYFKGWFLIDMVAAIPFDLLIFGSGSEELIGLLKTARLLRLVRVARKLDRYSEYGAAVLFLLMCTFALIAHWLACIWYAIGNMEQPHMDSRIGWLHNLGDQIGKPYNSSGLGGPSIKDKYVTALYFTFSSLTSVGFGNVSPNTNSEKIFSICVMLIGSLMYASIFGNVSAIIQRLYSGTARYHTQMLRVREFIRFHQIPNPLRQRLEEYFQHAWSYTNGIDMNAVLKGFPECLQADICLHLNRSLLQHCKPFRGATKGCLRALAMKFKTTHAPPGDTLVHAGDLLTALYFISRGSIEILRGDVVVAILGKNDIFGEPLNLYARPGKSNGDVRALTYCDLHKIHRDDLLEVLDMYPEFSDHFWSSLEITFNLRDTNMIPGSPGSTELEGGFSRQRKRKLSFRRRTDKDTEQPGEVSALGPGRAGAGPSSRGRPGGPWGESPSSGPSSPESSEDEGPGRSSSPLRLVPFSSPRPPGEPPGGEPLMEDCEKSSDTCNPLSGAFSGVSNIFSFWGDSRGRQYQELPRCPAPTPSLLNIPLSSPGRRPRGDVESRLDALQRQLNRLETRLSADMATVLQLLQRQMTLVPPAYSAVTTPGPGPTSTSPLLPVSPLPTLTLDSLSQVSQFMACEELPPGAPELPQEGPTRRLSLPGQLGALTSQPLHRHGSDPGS
Sequence of Phosphatidylinositol 4,5-bisphosphate 3-kinase catalytic subunit alpha isoform (P42336 whole entry, the tested form may be a part, canonical isoform): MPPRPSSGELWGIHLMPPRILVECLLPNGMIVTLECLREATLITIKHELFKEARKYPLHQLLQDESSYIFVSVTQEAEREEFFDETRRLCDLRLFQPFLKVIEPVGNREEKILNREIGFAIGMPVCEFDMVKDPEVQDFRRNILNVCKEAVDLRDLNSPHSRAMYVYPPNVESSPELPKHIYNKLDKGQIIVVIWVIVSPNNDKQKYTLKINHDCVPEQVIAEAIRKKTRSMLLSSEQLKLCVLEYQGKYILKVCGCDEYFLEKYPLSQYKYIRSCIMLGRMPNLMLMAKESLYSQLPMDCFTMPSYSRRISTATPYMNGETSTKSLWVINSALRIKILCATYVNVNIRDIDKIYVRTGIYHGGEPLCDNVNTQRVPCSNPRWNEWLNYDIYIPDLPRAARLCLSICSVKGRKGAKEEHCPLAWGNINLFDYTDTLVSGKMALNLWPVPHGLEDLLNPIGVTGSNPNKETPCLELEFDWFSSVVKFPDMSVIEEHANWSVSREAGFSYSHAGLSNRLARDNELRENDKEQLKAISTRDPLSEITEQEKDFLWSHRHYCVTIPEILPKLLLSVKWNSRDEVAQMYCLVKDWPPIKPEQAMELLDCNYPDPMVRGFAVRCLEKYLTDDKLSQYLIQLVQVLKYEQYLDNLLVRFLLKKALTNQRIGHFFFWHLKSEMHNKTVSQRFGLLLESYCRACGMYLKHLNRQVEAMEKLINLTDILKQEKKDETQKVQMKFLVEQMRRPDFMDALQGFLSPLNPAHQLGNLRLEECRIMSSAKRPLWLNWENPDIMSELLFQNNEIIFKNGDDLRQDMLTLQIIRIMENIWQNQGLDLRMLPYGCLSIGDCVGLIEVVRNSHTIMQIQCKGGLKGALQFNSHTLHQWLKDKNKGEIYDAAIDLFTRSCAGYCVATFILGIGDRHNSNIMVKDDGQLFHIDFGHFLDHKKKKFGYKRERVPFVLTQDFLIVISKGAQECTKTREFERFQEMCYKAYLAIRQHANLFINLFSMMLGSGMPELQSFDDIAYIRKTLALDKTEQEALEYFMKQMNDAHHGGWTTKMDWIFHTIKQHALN
Sequence of Cytochrome P450 2C9 (P11712 whole entry): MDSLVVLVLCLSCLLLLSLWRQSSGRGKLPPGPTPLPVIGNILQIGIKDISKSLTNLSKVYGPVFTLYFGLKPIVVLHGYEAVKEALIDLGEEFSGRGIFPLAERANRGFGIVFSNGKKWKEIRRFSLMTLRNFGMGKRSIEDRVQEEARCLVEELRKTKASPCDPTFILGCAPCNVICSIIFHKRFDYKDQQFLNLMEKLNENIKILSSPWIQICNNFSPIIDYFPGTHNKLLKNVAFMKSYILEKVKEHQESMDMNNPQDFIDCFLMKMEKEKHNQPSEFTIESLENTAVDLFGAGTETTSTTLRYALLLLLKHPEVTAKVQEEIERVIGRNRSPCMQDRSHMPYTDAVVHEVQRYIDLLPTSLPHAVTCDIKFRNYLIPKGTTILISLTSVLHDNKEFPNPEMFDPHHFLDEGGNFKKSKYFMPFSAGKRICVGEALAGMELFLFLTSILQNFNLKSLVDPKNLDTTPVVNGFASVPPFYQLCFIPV
Sequence of Cytochrome P450 3A4 (P08684 whole entry): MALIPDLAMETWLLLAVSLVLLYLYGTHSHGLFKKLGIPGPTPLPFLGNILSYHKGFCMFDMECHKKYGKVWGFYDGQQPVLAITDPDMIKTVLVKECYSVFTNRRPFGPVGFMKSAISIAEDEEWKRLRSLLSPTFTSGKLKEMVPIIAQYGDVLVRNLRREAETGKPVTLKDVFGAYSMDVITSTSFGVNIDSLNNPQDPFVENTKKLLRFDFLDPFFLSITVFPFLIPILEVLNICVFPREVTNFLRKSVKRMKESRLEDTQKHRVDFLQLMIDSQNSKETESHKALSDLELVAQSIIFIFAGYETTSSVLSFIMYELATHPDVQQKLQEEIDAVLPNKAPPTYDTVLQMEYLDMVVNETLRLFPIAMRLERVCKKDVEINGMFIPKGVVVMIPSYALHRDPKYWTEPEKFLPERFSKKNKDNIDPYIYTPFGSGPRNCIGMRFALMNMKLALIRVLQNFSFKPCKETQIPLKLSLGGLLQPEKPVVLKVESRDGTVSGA
Sequence of Cytochrome P450 2D6 (P10635 whole entry): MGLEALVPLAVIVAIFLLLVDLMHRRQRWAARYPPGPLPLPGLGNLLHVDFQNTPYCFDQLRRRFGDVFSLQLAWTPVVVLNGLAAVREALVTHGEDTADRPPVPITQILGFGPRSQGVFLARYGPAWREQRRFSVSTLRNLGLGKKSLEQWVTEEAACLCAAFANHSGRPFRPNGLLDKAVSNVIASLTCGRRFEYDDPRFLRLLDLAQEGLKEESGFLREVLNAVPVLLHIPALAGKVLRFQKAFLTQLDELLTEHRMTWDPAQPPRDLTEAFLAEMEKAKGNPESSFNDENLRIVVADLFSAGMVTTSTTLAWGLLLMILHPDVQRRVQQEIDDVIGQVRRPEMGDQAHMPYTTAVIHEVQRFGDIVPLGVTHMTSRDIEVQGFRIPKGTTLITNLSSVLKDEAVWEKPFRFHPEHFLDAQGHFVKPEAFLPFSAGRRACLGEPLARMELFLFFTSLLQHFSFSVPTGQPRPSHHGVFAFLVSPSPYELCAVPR

As for `COc1ncc2cc1NS(=O)(=O)c1cccc(c1)C(=O)NCc1cccc(c1)-c1ncnc3ccc-2cc13`, the IC50 in data set [1] was 2.5 nM; on Cytochrome P450 1A2, greater than 30000 nM; against Cytochrome P450 3A4, greater than 30000 nM; at Cytochrome P450 2C9, greater than 30000 nM; against Cytochrome P450 2C19, greater than 30000 nM; at Cytochrome P450 2D6 it was greater than 30000 nM. This compound had an IC50 in data set [6] greater than 30000 nM. Besides, the 50% effective concentration (EC50) in [2] was found to be 47.9 nM. In addition, the results for the remaining at 0.25 h, 0.5 µM in data set [3], in data set [4] and in data set [5] were 97%, 74% and 91%, respectively.
As for `COc1ncc2cc1NS(=O)(=O)c1cccc(c1)C(=O)NCc1cncc(c1)-c1ncnc3sc-2cc13`, the IC50 in data set [7] stood at 39.9 nM.
On to `COc1ncc2cc1NS(=O)(=O)c1cccc(c1)C(=O)NCc1cccc(c1)-c1cnn3ccc-2nc13`, for which the results for the half-inhibitory concentration (IC50) in data set [1], in data set [7] and in [6] were 445 nM, greater than 10000 nM and greater than 30000 nM, respectively. In addition, the Ratio IC50 in the data set filed under Homo sapiens is greater than 22.
For the compound `COc1ncc2cc1NS(=O)(=O)c1cccc(c1)C(=O)NCc1cncc(c1)Cc1cnc3sc-2nn13`, the results for the IC50 in [1], in data set [7] and in data set [6] were 8.9 nM, 361 nM and greater than 30000 nM, respectively. Moreover, the Ratio IC50 in the data set listed under Homo sapiens amounted to 40.4.
With `COc1ncc2cc1NS(=O)(=O)c1cccc(c1)C(=O)NCCn1cc(cn1)-c1ncnc3ccc-2cc13`, the IC50 in [7] was 16.5 nM.
Take `COc1ncc2cc1NS(=O)(=O)c1cccc(c1)C(=O)NCc1cccc(c1)-c1ncnc3sc-2cc13`: the IC50 in data set [7] stood at 4.7 nM.
As to `COc1ncc2cc1NS(=O)(=O)c1cccc(c1)C(=O)N1CCc3ccc(cc3C1)-c1ccnc3ccc-2cc13`, the half-inhibitory concentration (IC50) in data set [7] was found to be 250 nM.
On the same count and under the same terms, under `COc1ncc2cc1NS(=O)(=O)c1cccc(c1)C(=O)NCc1cccc(c1F)-c1ccnc3ccc-2cc13` stands 223 nM.
As for `COc1ncc2cc1NS(=O)(=O)c1cc(c(F)cc1F)C(=O)NCc1cncc(c1)-c1ccnc3ccc-2nc13`, in data set [7], the IC50 was found to be 5.4 nM.
The same measure, in the same setting: under `COc1ncc2cc1NS(=O)(=O)c1cccc(c1)C(=O)NCc1cncc(c1)-c1cnn3ccc-2nc13` stands 67.6 nM; under `COc1ncc2cc1NS(=O)(=O)c1cccc(c1)C(=O)NCc1cccc(c1)-c1ccnc3ccc-2cc13`, 20.9 nM.
On to `COc1ncc2cc1NS(=O)(=O)c1cccc(c1)C(=O)NCCn1cc(cn1)-c1cnc3ccc-2cn13`, for which the half-maximal inhibitory concentration (IC50) is 5790 nM in data set [7] and greater than 30000 nM in [6].
With `COc1ncc2cc1NS(=O)(=O)c1cccc(c1)C(=O)NCCn1cc(cn1)-c1cnn3ccc-2nc13`, the IC50 in data set [7] is 66.3 nM.
